The values below come from ChEMBL document CHEMBL1125023, “Flexible N-methyl-4-phenyl-1,2,3,6-tetrahydropyridine analogues: synthesis and monoamine oxidase catalyzed bioactivation” (J Med Chem, 1990).

Broadly, the Km is the concentration of substrate that gives half-maximal velocity.

In series [1] the target is T1, Monoamine oxidase (Rattus norvegicus, UniProt P19643+P21396).
T1 sequence (P19643 whole entry): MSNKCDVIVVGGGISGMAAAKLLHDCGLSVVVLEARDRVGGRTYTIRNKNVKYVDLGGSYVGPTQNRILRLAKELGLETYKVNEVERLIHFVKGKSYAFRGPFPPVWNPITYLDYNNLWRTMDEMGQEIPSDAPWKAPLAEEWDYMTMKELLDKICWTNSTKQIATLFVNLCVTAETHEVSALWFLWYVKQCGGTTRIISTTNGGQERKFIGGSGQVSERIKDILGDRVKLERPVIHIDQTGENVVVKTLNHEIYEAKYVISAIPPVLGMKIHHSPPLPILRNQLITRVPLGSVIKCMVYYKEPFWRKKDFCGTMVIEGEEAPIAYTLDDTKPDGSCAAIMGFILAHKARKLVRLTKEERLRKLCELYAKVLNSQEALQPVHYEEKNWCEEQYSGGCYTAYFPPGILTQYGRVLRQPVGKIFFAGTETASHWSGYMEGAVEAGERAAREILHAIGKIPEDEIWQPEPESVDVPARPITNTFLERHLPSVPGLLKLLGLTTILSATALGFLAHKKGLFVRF
T1 sequence (P21396 whole entry): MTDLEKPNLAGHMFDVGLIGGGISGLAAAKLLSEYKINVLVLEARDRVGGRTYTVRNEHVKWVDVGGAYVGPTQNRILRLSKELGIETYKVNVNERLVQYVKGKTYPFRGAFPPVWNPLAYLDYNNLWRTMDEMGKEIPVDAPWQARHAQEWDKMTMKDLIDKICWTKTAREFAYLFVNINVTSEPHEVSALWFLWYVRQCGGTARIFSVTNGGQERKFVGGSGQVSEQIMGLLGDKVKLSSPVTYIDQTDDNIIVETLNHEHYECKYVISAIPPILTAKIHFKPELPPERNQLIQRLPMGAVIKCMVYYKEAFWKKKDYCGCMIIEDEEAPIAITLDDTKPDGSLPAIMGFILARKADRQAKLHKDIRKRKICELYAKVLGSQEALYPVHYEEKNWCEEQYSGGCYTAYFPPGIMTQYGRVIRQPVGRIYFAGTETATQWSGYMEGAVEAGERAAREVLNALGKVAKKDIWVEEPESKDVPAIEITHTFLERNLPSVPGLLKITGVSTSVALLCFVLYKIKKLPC
As to the kind of experiment: Ratio of Kinetic constants (Km vs. Vmax). The format is protein assay.

The species named for series [2] is Rattus norvegicus. As to the kind of experiment: (§1) Kinetic constant (Km) determined in rat brain mitochondria. It is filed as functional. The method in brief: (§2)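 Mitochondria from rat brain were isolated by differential centrifugation with a Ficoll gradient, lysed in pH 7.4 phosphate buffer with sodium azide, and diluted to 400–800 μg protein/mL. Incubations at 37 °C for 30 min used seven substrate concentrations from 0.0125 to 1 mM, plus 2 and 4 mM for poor substrates. H2O2 was read with ABTS–horseradish peroxidase. Km and Vmax came from Lineweaver-Burk plots: three days, duplicates, mean of six ± SD.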

Series [3] deals with T1, Monoamine oxidase. As to the kind of experiment: Kinetic constant (Vmax) determined in rat brain mitochondria. The method in brief:
as §2

The species named for series [4] is Rattus norvegicus. As to the kind of experiment: Tested for pargyline-induced inhibition of MAO-catalyzed oxidation in rat brain mitochondria (Specific inhibitor = Pargyline hydrochloride at 2.5 uM) (Control = 18.87). The format is functional.
Series [5] addresses T1, Monoamine oxidase. The series is described as §1. The method in brief:
as §2

Series [6] is filed under the species Rattus norvegicus. The series can be described thus: Tested for pargyline-induced inhibition of MAO-catalyzed oxidation in rat brain mitochondria (Specific inhibitor = Pargyline hydrochloride at 2.5 uM) (Control = 19.20). The format is functional.
Series [7] is filed under the species Rattus norvegicus. The series can be described thus: Tested for pargyline-induced inhibition of MAO-catalyzed oxidation in rat brain mitochondria (Specific inhibitor = Pargyline hydrochloride at 2.5 uM) (Control = 28.60). It is filed as functional.
Series [8] deals with Monoamine oxidase (Rattus norvegicus). As to the kind of experiment: Percent inhibition of MAO-catalyzed oxidation in rat brain mitochondria induced by pargyline.
Series [9] is filed under the species Rattus norvegicus. The series can be described thus: Tested for pargyline-induced inhibition of MAO-catalyzed oxidation in rat brain mitochondria (Specific inhibitor = Pargyline hydrochloride at 2.5 uM) (Control = 17.95). It is filed as functional.
Series [10] is filed under the species Rattus norvegicus. As to the kind of experiment: Tested for pargyline-induced inhibition of MAO-catalyzed oxidation in rat brain mitochondria (Specific inhibitor = Pargyline hydrochloride at 2.5 uM) (Control = 33.85). It is filed as functional.
The species entered for series [11] is Rattus norvegicus. As to the kind of experiment: Tested for pargyline-induced inhibition of MAO-catalyzed oxidation in rat brain mitochondria (Specific inhibitor = Pargyline hydrochloride at 2.5 uM) (Control = 30.65). The format is functional.
For series [12], the species on record is Rattus norvegicus. The series can be described thus: Tested for pargyline-induced inhibition of MAO-catalyzed oxidation in rat brain mitochondria (Specific inhibitor = Pargyline hydrochloride at 2.5 uM) (Control = 31.40). It is filed as functional.
Series [13] addresses T1, Monoamine oxidase. Described as §1. The method in brief: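 Rat brain mitochondria (Ficoll gradient, lysed in phosphate buffer pH 7.4 with azide) at 400–800 μg protein/mL. Incubated 30 min at 37 °C with substrate at 0.0125–1 mM, plus 2 and 4 mM for poor substrates. H2O2 read by ABTS–horseradish peroxidase against a standard curve. Km by Lineweaver-Burk; three separate days in duplicate, mean of six ± SD.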
The source holds these as a separate data set.

The target of series [14] is T1, Monoamine oxidase. The series can be described thus: Tested for pargyline-induced inhibition of MAO-catalyzed oxidation in rat brain mitochondria (Specific inhibitor = Pargyline hydrochloride at 2.5 uM) (Control = 16.58). It is filed as functional.

For the molecule `CN1CC=C(Cc2ccc(Cl)cc2)CC1`, the Ratio in [1] is 5.15. Besides, the Km in [2] turned out to be 49.4 µM. Besides, in series [3], the Vmax is recorded as 23900000 (nM of H202) min-1 (ug of protein)-1. The Inhibition ((nM of H202) min-1 (ug of protein)-1) in series [4] turned out to be 10.3.
`CC(C1=CCN(C)CC1)c1ccccc1` (stereo not given): the Km in [5] worked out at 70.2 µM. Moreover, the Ratio in [1] was determined as 1.26. In addition, the Vmax in [3] was 4187000 (nM of H202) min-1 (ug of protein)-1.
For the molecule `Cc1ccccc1CC1=CCN(C)CC1`, the Ratio in series [1] amounted to 3.71. Also, the Km in [2] amounted to 58.8 µM. Also, in [3], the Vmax is reported as 21933000 (nM of H202) min-1 (ug of protein)-1. In addition, the Inhibition ((nM of H202) min-1 (ug of protein)-1) in series [6] was 9.24.
`Cc1ccc(CC2=CCN(C)CC2)cc1`: the Km in series [5] worked out at 15.9 µM. The Ratio in series [1] is given as 5.17. Also, the Vmax in series [3] is 8.1e+06 (nM of H202) min-1 (µg of protein)-1.
In the case of `CN1CC=C(Cc2cccc3ccccc23)CC1`, the Inhibition ((nM of H202) min-1 (ug of protein)-1) in series [7] is 26.4. Moreover, the Ratio in series [1] came out at 5.03. This molecule also had an Inhibition in series [8] of 8%. Moreover, the Km in series [2] was 76.5 µM. Further, the Vmax in series [3] is on record as 38233000 (nM of H202) min-1 (ug of protein)-1.
On to `CN1CC=C(CCc2ccccc2)CC1`, for which the Ratio in series [1] turned out to be 3.74. Moreover, the Inhibition in series [8] was determined as 54%. In [2], the Michaelis-Menten constant (Km) turned out to be 119 µM. In series [9], the Inhibition ((nM of H202) min-1 (ug of protein)-1) came to 8.22. Further, the Vmax in series [3] is on record as 38533000 (nM of H202) min-1 (ug of protein)-1.
For the molecule `COc1ccc(CC2=CCN(C)CC2)cc1`, the Km in series [5] was determined as 24.8 µM. Moreover, the Ratio in series [1] is listed as 7.87. In addition, the Vmax in series [3] is listed as 18000000 (nM of H202) min-1 (ug of protein)-1.
For `CN1CC=C(/C=C/c2cccc(Br)c2)CC1` the same measures were 187 µM, 0.565 and 2690000 (nM of H202) min-1 (ug of protein)-1.
For `CN1CC=C(Cc2cccs2)CC1`, the Ratio in [1] came out at 9.86. In series [8], this molecule had an Inhibition of 68%. For the same molecule, the Km in series [2] was determined as 42.2 µM. Further, the Inhibition ((nM of H202) min-1 (ug of protein)-1) in [10] was found to be 10.9. Also, the Vmax in [3] was 38133000 (nM of H202) min-1 (ug of protein)-1.
`Cc1cccc(CC2=CCN(C)CC2)c1` showed an Inhibition ((nM of H202) min-1 (ug of protein)-1) in series [11] of 9.49. Besides, in [1], the Ratio turned out to be 6.95. For the same molecule, in series [2], the Km was found to be 77.1 µM. Further, the Vmax in series [3] is recorded as 45533000 (nM of H202) min-1 (ug of protein)-1.
Turning to `CN1CC=C(CCc2cccc(Cl)c2)CC1`, the Michaelis constant (Km) in series [5] came to 20.8 µM. In addition, in series [1], the Ratio was 4.44. Further, the Vmax in series [3] was 6477000 (nM of H202) min-1 (ug of protein)-1.
Turning to `CN1CC=C(Cc2ccc(I)cc2)CC1`, in series [5], the Km was 36.1 µM. Moreover, the Ratio in series [1] was 2.38. Moreover, in series [3], the Vmax was 6290000 (nM of H202) min-1 (ug of protein)-1.
Consider `CN1CC=C(Cc2ccccc2)CC1`, for which the Inhibition ((nM of H202) min-1 (ug of protein)-1) in series [12] is 3.71. In addition, the Ratio in series [1] stood at 9.36. The Km in series [2] stood at 44.4 µM. Also, the Vmax in [3] is given as 39800000 (nM of H202) min-1 (ug of protein)-1.
On to `CN1CC=C(c2ccccc2)CC1`, for which the Vmax in series [3] is given as 27033000 (nM of H202) min-1 (ug of protein)-1. In addition, the Michaelis constant (Km) in series [13] came to 134 µM. For the same molecule, the Inhibition in [14] is 0 (nM of H202) min-1 (ug of protein)-1.
Consider `CN1CC=C(C(Oc2ccc(Br)cc2)c2ccccc2)CC1` (stereo not given), for which the Km in [5] is 57.2 µM. The Ratio in series [1] is on record as 0.74. Besides, the Vmax in series [3] is recorded as 3137000 (nM of H202) min-1 (ug of protein)-1.
On to `NCc1ccccc1` [BENZYLAMINE], for which, in series [5], the Km came to 169 µM. For the same molecule, the Vmax in series [3] is 33600000 (nM of H202) min-1 (ug of protein)-1.
In the case of `CN1CC=C(Cc2ccc(O)cc2)CC1`, the Km in [5] was 363 µM. Also, the Ratio in series [1] turned out to be 0.38. Further, the Vmax in [3] is listed as 9850000 (nM of H202) min-1 (ug of protein)-1.
